Data set [1] has as its system Staphylococcus aureus. The data set can be described thus: Antibacterial activity against mecA-positive multidrug resistant Staphylococcus aureus NRS119 incubated for 16 to 20 hrs by microdilution method. The class given is functional. In general terms: Broth dilution looks for growth in wells or tubes with falling amounts of substance.
The subject of data set [2] is Staphylococcus aureus. Description: Antibacterial activity against mecA-positive multidrug resistant Staphylococcus aureus NRS120 incubated for 16 to 20 hrs by microdilution method. The format is functional.
Data set [3] concerns Staphylococcus epidermidis. The data set can be described thus: Antibacterial activity against Staphylococcus epidermidis ATCC 35547 incubated for 16 to 20 hrs by microdilution method. The class given is functional. The procedure, abridged: (§1)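 CLSI broth microdilution. 2-fold serial dilutions were made in cation-adjusted Mueller–Hinton broth, with 5% lysed horse blood added for Streptococcus strains, in triplicate. Inoculum 5×10^5 CFU/mL. Plates incubated 36 °C for 16–20 h. MIC taken as the lowest concentration visibly inhibiting growth.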

Data set [4] relates to Staphylococcus haemolyticus. Description: Antibacterial activity against Staphylococcus haemolyticus ATCC 29970 incubated for 16 to 20 hrs by microdilution method. The class given is functional.
A further data set deals with Enterococcus faecium. The data set can be described thus: Antibacterial activity against Enterococcus faecium NCTC 7171 incubated for 16 to 20 hrs by microdilution method. The class given is functional. The procedure, abridged:
as §1

Data set [5] has as its system Staphylococcus aureus. Description: […] activity against methicillin-susceptible Staphylococcus aureus ATCC 29213. The class given is functional. Particulars: read-out: MBC99.9.
In data set [6] the test system is Staphylococcus aureus. The data set can be described thus: […] activity against multidrug resistant Staphylococcus aureus ATCC 27660. The format is functional. Particulars: read-out: MBC99.9.
Data set [7] has as its system Staphylococcus aureus. The data set can be described thus: […] activity against methicillin-resistant Staphylococcus aureus NRS70. The class given is functional. Particulars: read-out: MBC99.9.
In data set [8] the test system is Staphylococcus aureus. Description: Antibacterial activity against methicillin-resistant Staphylococcus aureus NRS70 in ICR mouse neutropenic thigh infection model assessed as reduction in bacterial load at 10 mg/kg, sc tid administered every 8 hrs starting from 1 hr post infection and measured 7 hrs post last dose. The format is functional, organism-based. The procedure, abridged:
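Female ICR mice (n = 8 per group) made neutropenic with ip cyclophosphamide 200 mg/kg at 4 days and 1 day pre-infection; 100 μL NRS70 (~1×10^6 CFU/mL in brain–heart infusion) injected im into right thigh; sc doses at 1, 9, 17 h; thighs harvested at 24 h, homogenized, plated in triplicate on LB agar; log10 CFU/g.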

A further data set deals with Plasma. Description: Drug level in plasma of ICR mouse neutropenic thigh model of methicillin-resistant Staphylococcus aureus NRS70 infection at 10 mg/kg, sc tid administered every 8 hrs starting from 1 hr post infection and measured 7 hrs post last dose by UPLC analysis. The format is ADME, organism-based. The settings on record: in vivo, BLD = below limit of detection. Summed up: (§2)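 Neutropenic thigh model (cyclophosphamide 200 mg/kg ip, NRS70 im), sc doses at 1, 9 and 17 h; at 24 h cardiac blood and uninfected thigh taken (n = 8 per group); thigh homogenate supernatant and plasma acetonitrile-quenched with internal standard, analysed by UPLC with MRM detection.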

Data set [9] is described as follows: Drug level in uninfected thighs of ICR mouse neutropenic thigh model of methicillin-resistant Staphylococcus aureus NRS70 infection at 10 mg/kg, sc tid administered every 8 hrs starting from 1 hr post infection and measured 7 hrs post last dose by UPLC analysis. The class given is ADME, organism-based. The settings on record: in vivo, BLD = below limit of detection. Summed up: as §2

Converted amounts (≈) assume the structure as drawn. The source made the active and inactive calls. The calls are words filed in the database; no cut-off is given here.

The record followed here is ChEMBL document CHEMBL3817745, “Structure-Activity Relationship for the 4(3H)-Quinazolinone Antibacterials” (J Med Chem, 2016).

Regarding `CC(=O)NC[C@H]1CN(c2ccc(N3CCOCC3)c(F)c2)C(=O)O1` [LINEZOLID], the minimal inhibitory concentration (MIC) (usually the lowest concentration found to suppress growth) was 32 µg/mL (≈ 94.9 µM) against Staphylococcus aureus [1]; 32 µg/mL (≈ 94.9 µM) with Staphylococcus aureus [2]; 1 µg/mL (≈ 2.96 µM) in [3]; 2 µg/mL (≈ 5.93 µM) in [4]; 2 µg/mL (≈ 5.93 µM) against Enterococcus faecium. Further, the MBC with Staphylococcus aureus [5] was found to be 16 µg/mL (≈ 47.4 µM); in the data set on Staphylococcus aureus [6], 16 µg/mL (≈ 47.4 µM); in the data set on Staphylococcus aureus [7], 8 µg/mL (≈ 23.7 µM). For the same compound, the outcome in the data set with Staphylococcus aureus [8] was Active. Moreover, the Cp entry in the data set with Plasma is “BLD”. The Drug uptake result in data set [9] is listed as “BLD”.
